From ChEMBL document CHEMBL4513216, “Probing the Open Global Health Chemical Diversity Library for Multistage-Active Starting Points for Next-Generation Antimalarials” (ACS Infect Dis, 2020) come the findings set out here.

Structures are written as SMILES.

A short description of this series: Toxicity liver stage against HepG2, at 10uM. Details: test concentration 10 uM, cell line HepG2-A16-CD81EGFP. In kind it is cell-based. The following applies: human, HepG2-A16-CD81EGFP cells; read-out: INHIBITION
In short, it runs like this:
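Uninfected HepG2-A16-CD81EGFP cells, 3 × 10^3 per well, 1536-well, plated on prespotted compound at 10 μM final, parasite-free screening media added to match infected plates; puromycin 10 μM positive, DMSO 0.5% negative; run in parallel with 48 h PbLuc assay at 37 °C, 5% CO2; viability by CellTiter-Glo luminescence, normalized to controls.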
On to `CC(C)c1nnc(NC(=O)CCC(=O)NCC2CCCO2)s1` (stereo unspecified), for which the cytotoxicity at 10 µM is -9.58%. To `Cc1ccc(S(=O)(=O)NC[C@H]2OC[C@@H](NCc3cccs3)[C@@H]2O)cc1` belongs -3.24%. Consider `Cc1ccn2c(=O)cc(CSCC(=O)Nc3nnc(C(C)C)s3)nc2c1`, for which the cytotoxicity at 10 µM was -8.93%. To `CCc1ccccc1NCc1nc2[nH]c(C)c(C)c(=O)n2n1` belongs 7.98%. The same measure for `COC(=O)CSc1nnc(CCNC(=O)OC(C)(C)C)o1`: 4.34%; for `COc1ccc2c3c1CN(C(C)=O)CC3=CC(C)(C)CO2`: 10.1%. Turning to `COC1CN(C(=O)OCC(C)C)CCC(=O)N(C)c2ccccc21` (stereo unspecified), the cytotoxicity at 10 µM was -0.321%. To `O=C(Nc1cccnc1-n1cc(Cl)cn1)C1CCCCC1` belongs -39%; to `Cc1nn(C)c(C)c1C1SCC(=O)Nc2c1c(O)nn2C(C)C` (stereo unspecified), -6.82%. To `O=C(Nc1ccc(Br)cc1F)c1ccc(N2CCOCC2)nn1` belongs 22.4%; to `CCOc1ccc(CNC(=O)c2cnc(OC)nc2)cc1`, -0.121%. The same measure for `Cc1ccccc1-c1csc2c(=O)[nH]c(N3CCCC(C(=O)O)C3)nc12` (stereo unspecified): -3.16%. For `O=C(COc1ccc(Cl)cc1)Nc1cnc(N2CCOCC2)nc1`, the cytotoxicity at 10 µM was -8.18%. In the case of `Cn1cnc(S(=O)(=O)NCC(C)(O)c2ccc3c(c2)OCO3)c1` (stereo unspecified), the cytotoxicity at 10 µM was -4.44%. Turning to `COCC(=O)N1CC[C@H]2[C@H]1CCN2CC(C)C`, the cytotoxicity at 10 µM was 1.18%. To `CCN1CC2(CC1=O)CN(C(=O)C(C)C)CCN(S(=O)(=O)CC)C2` (stereo unspecified) belongs 16%.

As to `Cc1nc(Nc2ccc(Cl)cn2)sc1C(=O)NCCCN1CCCCC1`, the cytotoxicity at 10 µM stood at 1.66%. `CC(C)n1c(=O)c2sccc2n(CC(=O)Nc2ccccc2)c1=O`: the cytotoxicity at 10 µM was 8.02%. To `CCc1noc(C2CCCCN2C(=O)c2cc(C)n(C)n2)n1` (stereo unspecified) belongs 11.2%. The same measure for `O=C(Nc1cc(CCC2CCN(CCO)CC2)ccn1)c1ccccn1`: -4.03%; for `CN1CCNCC(Cc2cnc3ccccc3c2)C1` (stereo unspecified): -12.4%. To `NC(=O)c1cccc(C2CCN(c3ncccn3)CC2)n1` belongs 0.00505%; to `CC(C)CN1CCCC1c1cc[nH]n1` (stereo unspecified), 9.95%. `Cn1cc(CN2CCc3nc(-c4ccccn4)nc(O)c3C2)cn1`: the cytotoxicity at 10 µM is -3.81%.

As to `Cc1nc(Nc2nccs2)cc(C2CCCN2C2CCOCC2)n1` (stereo unspecified), the cytotoxicity at 10 µM was -7.08%. To `OCc1c(Cl)ncn1-c1ccc(F)cc1` belongs 6.61%.

Take `CCN(CC)CC(=O)N1CCN(CCc2ccncc2)CC1`: the cytotoxicity at 10 µM is -44.7%. In the case of `CN(C)c1ccc(C(=O)NCc2cccnc2-n2cncn2)cc1F`, the cytotoxicity at 10 µM was 2.84%. The same measure for `CNS(=O)(=O)c1cccc(C(C)NCc2cccc(C)c2C)c1` (stereo unspecified): 9.44%. Take `COCCN(Cc1ccc(F)cc1Cl)C(=O)c1ccccn1`: the cytotoxicity at 10 µM amounted to 11.8%.

As to `Cn1ncnc1CNc1ccc2c(c1)N(C(=O)OC(C)(C)C)CCC2`, the cytotoxicity at 10 µM is 6.37%.

With `Cc1ncc(CN(C)C(=O)Nc2cccc(CN3CCOC3=O)c2)s1`, the cytotoxicity at 10 µM was -2.27%. Turning to `CCSCc1cccc(NC2CCN(C)C2=O)c1` (stereo unspecified), the cytotoxicity at 10 µM came out at 1.18%.

On to `CC(C)c1ccc(CNC(C)c2ccc(S(=O)(=O)N(C)C)cc2)cc1` (stereo unspecified), for which the cytotoxicity at 10 µM came to 32.6%. In the case of `Cc1csc(C(C#N)C(=O)NCc2ccccc2)n1` (stereo unspecified), the cytotoxicity at 10 µM turned out to be 4.02%. As to `N#Cc1ccc(CNC(=O)NCCNC(=O)C2CCCC2)c(F)c1`, the cytotoxicity at 10 µM came to 4.17%. As to `C=C(C)COc1cccc(C(=O)N2CCC3(CCOCC3)CC2)c1`, the cytotoxicity at 10 µM was -47.1%.

Consider `c1csc(CN2CCCN(c3ccc(Cn4ccnc4)cn3)CC2)c1`, for which the cytotoxicity at 10 µM was -18.2%.

On to `Cc1n[nH]c(C)c1CCC(=O)NCC1COc2ccccc2C1` (stereo unspecified), for which the cytotoxicity at 10 µM is -40.2%. To `Cc1ncsc1C(=O)NCc1cccnc1N(C)CCc1ccccn1` belongs -14.5%; to `CCN1CC2(CCN(C(=O)C(C)Oc3ccc(F)cc3F)CC2)OC1=O` (stereo unspecified), -1.98%; to `Nc1nccc(N2CCNC(C(=O)NCc3ccccn3)C2)n1` (stereo unspecified), -48.5%. The same measure for `CCOc1ccnc(NCc2nc(C)cc(C(F)(F)F)n2)n1`: -10.1%; for `Cc1cc(F)ccc1S(=O)(=O)N1C[C@@H](C)[C@@](C)(O)C1`: -7.25%; for `CC(=O)Nn1c(C)cc(CN2CCC(C(=O)N3CCCC3)CC2)c1C`: 1.57%. The same measure for `Cc1nc2ccccc2nc1NCc1nnc2n1CCC2`: -1.8%; for `CCn1ccnc1CN(C)c1cc(C2CC2)ncn1`: -47.9%. On to `CCc1ccc(NC(=O)CCN2CC(n3nc(C)cc3C)C2)cc1`, for which the cytotoxicity at 10 µM was -8.03%. On to `C=C(C)COc1cccc(CNCCc2nc(N)cc(O)n2)c1`, for which the cytotoxicity at 10 µM was -47.1%. The same measure for `O=C1CCCCN1CCc1nc(-c2cccnn2)no1`: -5.67%; for `Cc1ccc(CCC(=O)N2CCC(Nc3cccnn3)CC2)cc1`: -5.36%; for `COCCN1CCC(CNC(=O)C2(c3ccc(Br)cc3)CCCC2)C1` (stereo unspecified): -5.3%. For `O=C1NCCN1C1CCN(Cc2coc(-c3ccc(F)cc3)n2)CC1`, the cytotoxicity at 10 µM is -3.52%. The same measure for `Cn1cc(CN2CCCN(C(=O)c3ccc4ccccc4n3)CC2)cn1`: -1.9%; for `Cc1ccc(N(C)S(=O)(=O)c2cc(C(=O)O)cs2)cc1`: 0.0898%; for `CCOc1ccc(Cl)c(C(=O)N2CCN(c3cnccn3)CC2)n1`: -4.89%. Regarding `CC(C)c1n[nH]c(C2CN(C(=O)c3csnn3)CCO2)n1` (stereo unspecified), the cytotoxicity at 10 µM is -4.89%. For the compound `COc1cc(C)ccc1OCCC(=O)N1CCCC1Cn1cccn1` (stereo unspecified), the cytotoxicity at 10 µM is -7.81%. To `Cn1ncc2c(=O)[nH]c(CN3CCC(Cc4ccccc4)CC3)nc21` belongs -2.28%.

Take `CCN(CC)C(=O)Cn1ccc2cc(NC(=O)C3CC3)ccc21`: the cytotoxicity at 10 µM was -3.87%. In the case of `Cc1nc(-c2ccsc2)ccc1C(=O)NCCC1CCCO1` (stereo unspecified), the cytotoxicity at 10 µM was -9.75%. The same measure for `Cc1nccn1C1CCCN(C(=O)c2cc(O)nc3ccccc23)C1` (stereo unspecified): -6.9%; for `CN(CC1CCCCC1)C(=O)c1ccc(-n2ncc(C#N)c2N)cc1`: 0.347%.

With `COc1ccc(CN2CCc3sccc3C2C)cc1CN1CCOCC1` (stereo unspecified), the cytotoxicity at 10 µM is -0.782%.

As to `c1csc(-c2noc(C3CN(Cc4ccc5c(c4)CCO5)C3)n2)c1`, the cytotoxicity at 10 µM was -8.2%. Consider `O=C(Cc1ccsc1)N1C[C@@H]2OCCN(c3cnccn3)[C@@H]2C1`, for which the cytotoxicity at 10 µM was 11.6%.

Regarding `CN(C)Cc1cnc2n1CCN(C(=O)Cc1ccc(F)cc1)CC2`, the cytotoxicity at 10 µM is -8.96%. The same measure for `O=C(c1ccccc1)N1C[C@@H]2CCCO[C@@H]2[C@H](N2CCCC2)C1`: -2.02%; for `Cc1ccc(C(=O)N2C[C@@H]3CCCO[C@@H]3[C@H](N3CCOCC3)C2)cn1`: -3.4%.

Regarding `CN(C)C(=O)Cn1c2c(ccc1=O)CCN(Cc1cnn(C)c1)CC2`, the cytotoxicity at 10 µM stood at 0.886%. To `Cc1cc(C(=O)N2C[C@@H]3C(CN(C)CCCn4cccn4)[C@@H]3C2)c(C)o1` (stereo partly specified) belongs -55.4%.
